According to PMC3461162 (British Journal of Cancer, 2012):

Tests used:
Format in all cases: in vivo, human
[1] = tested on: phosphorylation levels of 4E-BP1 on threonine^37/46 in peripheral blood mononuclear cells (PBMCs); assay: 4E-BP1 phosphorylation in PBMCs; details: 2 h post dose, MTD cohort (90 mg)
In short: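 Adult patients with refractory advanced solid tumours or lymphoma got one oral dose on day 1, then continuous twice-daily dosing from one week later. They fasted at least 1 h before and after each dose. PBMCs were taken pre-dose and 2, 8 and 24 h post dose on day 1. Antibodies to the phosphorylated forms were used: AKT Ser473 by mesoscale detection, 4E-BP1 Thr37/46 by FACS.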

[2] = Urine pharmacokinetics after single dose; details: for CL renal: human, urine, oral, CLR, Amean (n) (range); for fe (0–24), dose fraction excreted unchanged in the urine, Amean (n) (range): zero to 24 h post dose
[3] = Plasma pharmacokinetics, non-compartmental analysis; details: for AUC(0-t) / AUC / Cmax / Vd/F / half-life / Tmax: human, plasma, oral; for AUC(0-t): AUC0–12, Gmean (range); for Vd/F: Vss/F, Amean (range)
tumour glucose uptake = assay: Metabolic response by FDG-PET; details: day 35
In short: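 FDG-PET was done at screening in solid-tumour patients with RECIST-measurable lesions and in all lymphoma patients. Percentage change in SUVmax from baseline was calculated. Metabolic response was defined as an SUVmax decrease >25% per EORTC criteria.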

[4] = following BID dosing, 10 mg BID solution
[5] = following BID dosing, 20 mg BID solution
[6] = following BID dosing, 40 mg BID solution
[7] = following BID dosing, 40 mg BID tablet
[8] = following BID dosing, 60 mg BID tablet
[9] = following BID dosing, 90 mg BID tablet
[10] = following BID dosing, 120 mg BID tablet
[11] = 10 mg, single dose, 10 mg solution (n=5)
[12] = 20 mg, single dose, 20 mg solution (n=3)
[13] = 40 mg, single dose, 40 mg solution (n=6)
[14] = 40 mg, single dose, 40 mg tablet (n=7)
[15] = 60 mg, single dose, 60 mg tablet (n=7)
[16] = 90 mg, single dose, 90 mg tablet (n=11)
[17] = 120 mg, single dose, 120 mg tablet (n=10)

## COc1ccc(-c2ccc3c(N4CCOC[C@@H]4C)nc(N4CCOC[C@@H]4C)nc3n2)cc1CO [AZD8055]
[1]
  Patients with transient decrease in p4E-BP1 in PBMC: 2/5
[2]; all dose levels, first 24 h following the single dose
  Dose excreted unchanged in the urine: < 0.25%
[2]; 10 mg, single dose, 10 mg solution
  CL renal: 1.95 mL/min
[2]; 20 mg, single dose, 20 mg solution
  CL renal: 1.29 mL/min
[2]; 40 mg, single dose, 40 mg solution
  CL renal: 1.78 mL/min
[2]; 40 mg, single dose, 40 mg tablet
  CL renal: 3.68 mL/min
[2]; 60 mg, single dose, 60 mg tablet
  CL renal: 2.67 mL/min
[2]; 90 mg, single dose, 90 mg tablet
  CL renal: 1.75 mL/min
[2]; 120 mg, single dose, 120 mg tablet
  CL renal: 1.68 mL/min
[2]; single dose
  Renal clearance: low renal clearance
[2]; single dose, 10 mg solution
  fe (0–24), dose fraction excreted unchanged in the urine, Amean (n) (range): 0.0248 (4) (0.0121–0.0438) %
[2]; single dose, 20 mg solution
  fe (0–24), dose fraction excreted unchanged in the urine, Amean (n) (range): 0.0114 (3) (0.00512–0.0207) %
[2]; single dose, 40 mg solution
  fe (0–24), dose fraction excreted unchanged in the urine, Amean (n) (range): 0.0227 (5) (0.00907–0.0423) %
[2]; single dose, 40 mg tablet
  fe (0–24), dose fraction excreted unchanged in the urine, Amean (n) (range): 0.0881 (6) (0.0043–0.224) %
[2]; single dose, 60 mg tablet
  fe (0–24), dose fraction excreted unchanged in the urine, Amean (n) (range): 0.0222 (7) (0.00289–0.0712) %
[2]; single dose, 90 mg tablet
  fe (0–24), dose fraction excreted unchanged in the urine, Amean (n) (range): 0.0231 (9) (0.00155–0.0704) %
[2]; single dose, 120 mg tablet
  fe (0–24), dose fraction excreted unchanged in the urine, Amean (n) (range): 0.0375 (7) (0.00237–0.151) %
[3]; BID dosing, solution formulation (10–40 mg)
  Dose proportionality of exposure: proportional increase in exposure
[3]; BID dosing, tablet formulation (40–120 mg)
  Dose proportionality of exposure: greater than proportional increase with increasing dose
[3]; [4]
  CLss/F, Amean (n) (range): 439 (4) (352–521) l h^−1
  Cmin ss, Gmean (n) (range): 0.114 (3) (0.057–0.189) ng ml^−1
  T c (temporal change, linearity factor), Gmean (n) (range): 1.03 (4) (0.839–1.48)
[3]; [5]
  CLss/F, range only (Amean NC, n=2): NC (2) (268–426) l h^−1
  Cmin ss, range only (Gmean NC, n=1): NC (1) (0.228–0.228) ng ml^−1
  T c (temporal change, linearity factor), range only (Gmean NC, n=2): NC (2) (1.61–2.07)
[3]; [6]
  CLss/F, Amean (n) (range): 369 (6) (278–492) l h^−1
  Cmin ss, Gmean (n) (range): 0.370 (5) (0.162–0.821) ng ml^−1
  T c (temporal change, linearity factor), Gmean (n) (range): 1.10 (6) (0.539–1.65)
[3]; [7]
  CLss/F, Amean (n) (range): 465 (5) (148–906) l h^−1
  Cmin ss, Gmean (n) (range): 0.959 (5) (0.294–2.71) ng ml^−1
  T c (temporal change, linearity factor), Gmean (n) (range): 0.806 (5) (0.444–1.13)
[3]; [8]
  CLss/F, Amean (n) (range): 483 (6) (92.9–1250) l h^−1
  T c (temporal change, linearity factor), Gmean (n) (range): 1.30 (6) (0.525–2.50)
[3]; [9]
  CLss/F, Amean (n) (range): 856 (4) (457–1630) l h^−1
  Cmin ss, Gmean (n) (range): 0.543 (5) (0.177–3.18) ng ml^−1
  T c (temporal change, linearity factor), Gmean (n) (range): 1.18 (4) (0.831–1.69)
[3]; [10]
  CLss/F, Amean (n) (range): 283 (7) (68.2–494) l h^−1
  Cmin ss, Gmean (n) (range): 3.54 (5) (1.40–41.1) ng ml^−1
  T c (temporal change, linearity factor), Gmean (n) (range): 1.81 (7) (1.09–3.50)
[3]; [11]
  AUC(0-t): 24.1 ng·h/mL
  Vd/F: 884 L
[3]; 10 mg, AUC, Gmean (range), single dose, 10 mg solution (n=5)
  AUC: 24.5 ng·h/mL
[3]; 10 mg, AUCss, Gmean (n) (range), following BID dosing, 10 mg BID solution
  AUC: 23 ng·h/mL
[3]; 10 mg, Cmax ss, Gmean (n) (range), following BID dosing, 10 mg BID solution
  Cmax: 17.3 ng/mL
[3]; 10 mg, Cmax, Gmean (range), single dose, 10 mg solution (n=5)
  Cmax: 16.8 ng/mL
[3]; 10 mg, t1/2, Amean (range), single dose, 10 mg solution (n=5)
  half-life: 2.43 h
[3]; 10 mg, t1/2 ss, Amean (n) (range), following BID dosing, 10 mg BID solution
  half-life: 2.82 h
[3]; 10 mg, tmax ss, Median (n) (range), following BID dosing, 10 mg BID solution
  Tmax: 0.5 h
[3]; 10 mg, tmax, Median (range), single dose, 10 mg solution (n=5)
  Tmax: 0.5 h
[3]; [12]
  AUC(0-t): 43.3 ng·h/mL
  Vd/F: 1050 L
[3]; 20 mg, AUC, Gmean (range), single dose, 20 mg solution (n=3)
  AUC: 43.7 ng·h/mL
[3]; 20 mg, Cmax, Gmean (range), single dose, 20 mg solution (n=3)
  Cmax: 27 ng/mL
[3]; 20 mg, t1/2, Amean (range), single dose, 20 mg solution (n=3)
  half-life: 1.86 h
[3]; 20 mg, tmax, Median (range), single dose, 20 mg solution (n=3)
  Tmax: 0.5 h
[3]; [13]
  AUC(0-t): 99.4 ng·h/mL
  Vd/F: 840 L
[3]; [14]
  AUC(0-t): 124 ng·h/mL
  Vd/F: 762 L
[3]; 40 mg, AUC, Gmean (range), single dose, 40 mg solution (n=6)
  AUC: 101 ng·h/mL
[3]; 40 mg, AUC, Gmean (range), single dose, 40 mg tablet (n=7)
  AUC: 127 ng·h/mL
[3]; 40 mg, AUCss, Gmean (n) (range), following BID dosing, 40 mg BID solution
  AUC: 111 ng·h/mL
[3]; 40 mg, AUCss, Gmean (n) (range), following BID dosing, 40 mg BID tablet
  AUC: 101 ng·h/mL
[3]; 40 mg, Cmax ss, Gmean (n) (range), following BID dosing, 40 mg BID solution
  Cmax: 61.9 ng/mL
[3]; 40 mg, Cmax ss, Gmean (n) (range), following BID dosing, 40 mg BID tablet
  Cmax: 46.1 ng/mL
[3]; 40 mg, Cmax, Gmean (range), single dose, 40 mg solution (n=6)
  Cmax: 70.9 ng/mL
[3]; 40 mg, Cmax, Gmean (range), single dose, 40 mg tablet (n=7)
  Cmax: 72.3 ng/mL
[3]; 40 mg, t1/2, Amean (range), single dose, 40 mg solution (n=6)
  half-life: 2.65 h
[3]; 40 mg, t1/2, Amean (range), single dose, 40 mg tablet (n=7)
  half-life: 2.28 h
[3]; 40 mg, t1/2 ss, Amean (n) (range), following BID dosing, 40 mg BID solution
  half-life: 2.13 h
[3]; 40 mg, t1/2 ss, Amean (n) (range), following BID dosing, 40 mg BID tablet
  half-life: 3.04 h
[3]; 40 mg, tmax ss, Median (n) (range), following BID dosing, 40 mg BID solution
  Tmax: 0.25 h
[3]; 40 mg, tmax ss, Median (n) (range), following BID dosing, 40 mg BID tablet
  Tmax: 1 h
[3]; 40 mg, tmax, Median (range), single dose, 40 mg solution (n=6)
  Tmax: 0.37 h
[3]; 40 mg, tmax, Median (range), single dose, 40 mg tablet (n=7)
  Tmax: 1 h
[3]; [15]
  AUC(0-t): 131 ng·h/mL
  Vd/F: 1770 L
[3]; 60 mg, AUC, Gmean (range), single dose, 60 mg tablet (n=7)
  AUC: 136 ng·h/mL
[3]; 60 mg, AUCss, Gmean (n) (range), following BID dosing, 60 mg BID tablet
  AUC: 178 ng·h/mL
[3]; 60 mg, Cmax ss, Gmean (n) (range), following BID dosing, 60 mg BID tablet
  Cmax: 82.8 ng/mL
[3]; 60 mg, Cmax, Gmean (range), single dose, 60 mg tablet (n=7)
  Cmax: 57.1 ng/mL
[3]; 60 mg, t1/2, Amean (range), single dose, 60 mg tablet (n=7)
  half-life: 2.37 h
[3]; 60 mg, t1/2 ss, Amean (n) (range), following BID dosing, 60 mg BID tablet
  half-life: 2.81 h
[3]; 60 mg, tmax ss, Median (n) (range), following BID dosing, 60 mg BID tablet
  Tmax: 1 h
[3]; 60 mg, tmax, Median (range), single dose, 60 mg tablet (n=7)
  Tmax: 0.5 h
[3]; 90 mg
  Cmax: 70.1 ng/mL
  half-life: 2.36 h
[3]; [16]
  AUC(0-t): 130 ng·h/mL
  Vd/F: 2450 L
[3]; 90 mg, AUC, Gmean (range), single dose, 90 mg tablet (n=11)
  AUC: 134 ng·h/mL
[3]; 90 mg, AUCss, Gmean (n) (range), following BID dosing, 90 mg BID tablet
  AUC: 122 ng·h/mL
[3]; 90 mg, Cmax ss, Gmean (n) (range), following BID dosing, 90 mg BID tablet
  Cmax: 70 ng/mL
[3]; 90 mg, t1/2 ss, Amean (n) (range), following BID dosing, 90 mg BID tablet
  half-life: 2.63 h
[3]; 90 mg, tmax ss, Median (n) (range), following BID dosing, 90 mg BID tablet
  Tmax: 0.5 h
[3]; 90 mg, tmax, Median (range), single dose, 90 mg tablet (n=11), MTD
  Tmax: 0.5 h
[3]; [17]
  AUC(0-t): 280 ng·h/mL
  Vd/F: 1370 L
[3]; 120 mg, AUC, Gmean (range), single dose, 120 mg tablet (n=10)
  AUC: 294 ng·h/mL
[3]; 120 mg, AUCss, Gmean (n) (range), following BID dosing, 120 mg BID tablet
  AUC: 501 ng·h/mL
[3]; 120 mg, Cmax ss, Gmean (n) (range), following BID dosing, 120 mg BID tablet
  Cmax: 355 ng/mL
[3]; 120 mg, Cmax, Gmean (range), single dose, 120 mg tablet (n=10)
  Cmax: 177 ng/mL
[3]; 120 mg, t1/2, Amean (range), single dose, 120 mg tablet (n=10)
  half-life: 3.14 h
[3]; 120 mg, t1/2 ss, Amean (n) (range), following BID dosing, 120 mg BID tablet
  half-life: 2.45 h
[3]; 120 mg, tmax ss, Median (n) (range), following BID dosing, 120 mg BID tablet
  Tmax: 0.5 h
[3]; 120 mg, tmax, Median (range), single dose, 120 mg tablet (n=10)
  Tmax: 0.5 h
[3]; mean t1/2, single and multiple doses across all cohorts
  half-life: 1.7 to 3.1 h
[3]; median tmax, single and multiple doses across all cohorts
  Tmax: ~0.5 h
[3]; oral dosing in patients
  Oral bioavailability: orally bioavailable
[3]; single dose, 90 mg tablet (n=11), MTD
  tmax, Median (range): 1.00 (0.25–4) h
[3]; single dosing, all cohorts
  Dose proportionality of exposure: proportional increases in exposure with increasing dose
Tumour glucose uptake; 40 mg tablet BID
  Patients with partial metabolic response by FDG-PET (decrease in SUVmax>25%): 2/5
Tumour glucose uptake; 60 mg BID
  Patients with partial metabolic response by FDG-PET (decrease in SUVmax>25%): 2/5
Tumour glucose uptake; 90 mg BID
  Patients with partial metabolic response by FDG-PET (decrease in SUVmax>25%): 1/7
Tumour glucose uptake; 120 mg BID
  Patients with partial metabolic response by FDG-PET (decrease in SUVmax>25%): 3/9
